Source: ChEMBL document CHEMBL3853298, “Total synthesis and in vitro bioevaluation of clavaminols A, C, H & deacetyl clavaminol H as potential chemotherapeutic and antibiofilm agents” (Eur J Med Chem, 2016)
In brackets after ≈: the same amount, converted by molar mass.

Tests used:
[1] = tested on: Candida albicans; test: Antifungal activity against Candida albicans MTCC 183 after 24 hrs by well diffusion method; type: functional; settings: MTCC 183, 24 h
Outline: (§1)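 Candida/Issatchenkia lawns (0.1 mL suspension) on Mueller-Hinton agar; 6.0 mm bored wells receive compound across a 250 to 0.48 per-well dose range, methanol as negative control. Plates kept 24 h at 30 °C. MIC is the lowest concentration producing a visible inhibition zone. Duplicate runs, mean values.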

[2] = tested on: Candida albicans; test: Antifungal activity against Candida albicans MTCC 3018 after 24 hrs by well diffusion method; type: functional; settings: MTCC 3018, 24 h; outline: as §1
[3] = Cytotoxicity against human DU145 cells assessed as cell growth inhibition by MTT assay; type: functional, cell-based; settings: DU-145
[4] = tested on: Staphylococcus aureus; test: Antibacterial activity against Staphylococcus aureus MLS16 MTCC 2940 after 24 hrs by well diffusion method; type: functional; settings: MLS16 MTCC 2940, 24 h
Outline: (§2)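 Bacteria spread (0.1 mL suspension) on Mueller-Hinton agar; 6.0 mm wells loaded with compound over a 250 to 0.48 per-well dose range, methanol as negative control. Incubated 24 h at 37 °C. MIC taken as the lowest concentration still giving an inhibition zone. Duplicates, mean reported.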

[5] = tested on: Bacillus subtilis; test: Antibacterial activity against Bacillus subtilis MTCC 121 after 24 hrs by well diffusion method; type: functional; settings: MTCC 121, 24 h; outline: as §2
[6] = tested on: Candida albicans; test: Fungicidal activity against Candida albicans MTCC 4748 after 24 hrs; type: functional; settings: MTCC 4748, 24 h
Outline: (§3)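 Candida grown overnight in Mueller Hinton broth. Compound serially diluted in the same broth from 150 to 0 and inoculated to a final 1.5 × 10^8 CFU/mL (0.5 McFarland), then 24 h at 37 °C. Tube contents plated onto Mueller Hinton agar for 24 h at 37 °C. MFC is the lowest concentration killing the yeast. Duplicates.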

[7] = tested on: Candida parapsilosis; test: Fungicidal activity against Candida parapsilosis MTCC 1744 after 24 hrs; type: functional; settings: Lodderomyces parapsilosis, MTCC 1744, 24 h
Outline: (§4)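 Broth dilution in Mueller Hinton broth with serial compound concentrations from […]. Overnight Candida cultures added to a final 1.5 × 10^8 CFU/mL (0.5 McFarland). Incubated 24 h at 37 °C, then 10 µL of each tube plated on Mueller Hinton agar for 24 h at 37 °C. MFC taken as the lowest concentration that kills the strain. Run in duplicate.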

[8] = tested on: Nakaseomyces glabratus; test: Fungicidal activity against Candida glabrata MTCC 3019 after 24 hrs; type: functional; settings: MTCC 3019, 24 h; outline: as §3
[9] = tested on: Micrococcus luteus; test: Antibacterial activity against Micrococcus luteus MTCC 2470 after 24 hrs by well diffusion method; type: functional; settings: MTCC 2470, 24 h; outline: as §2
[10] = Antifungal activity against Candida glabrata MTCC 3019 after 24 hrs by well diffusion method; type: functional; settings: Nakaseomyces glabratus; outline: as §1
[11] = tested on: Raoultella planticola; test: Antibiofilm activity against Klebsiella planticola MTCC 530 incubated for 24 hrs under static condition by crystal violet staining-based assay; type: functional
Outline: (§5)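 Strains grown overnight in tryptone soy broth with 0.5% glucose. Compound (250 to 0) mixed with inoculum at 5 × 10^5 CFU/mL in polystyrene microtiter plates. Non-adherent cells washed off with PBS; wells stained with 0.1% crystal violet, dye solubilised in 95% ethanol, absorbance read at 540 nm. IC50 for 50% biofilm inhibition taken from dose-response curves. Triplicates, mean ± S.D.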

[12] = tested on: Pichia sporocuriosa; test: Antifungal activity against Issatchenkia hanoiensis MTCC 4755 after 24 hrs by well diffusion method; type: functional; settings: MTCC 4755, 24 h; outline: as §1
[13] = tested on: Pseudomonas aeruginosa; test: Antibacterial activity against Pseudomonas aeruginosa MTCC 2453 after 24 hrs by well diffusion method; type: functional; settings: MTCC 2453, 24 h; outline: as §2
[14] = tested on: Micrococcus luteus; test: Bactericidal activity against Micrococcus luteus MTCC 2470 after 24 hrs; type: functional; settings: MTCC 2470, 24 h
Outline: (§6)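 Broth macrodilution in Mueller Hinton broth, compound serially diluted from 150 down to 0. Overnight bacterial culture added to a final 1.5 × 10^8 CFU/mL (0.5 McFarland), 24 h at 37 °C. Suspension then subcultured onto Mueller Hinton agar for 24 h at 37 °C. MBC is the lowest concentration killing the strain. Duplicates.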

[15] = tested on: Candida albicans; test: Antifungal activity against Candida albicans MTCC 4748 after 24 hrs by well diffusion method; type: functional; settings: MTCC 4748, 24 h; outline: as §1
[16] = tested on: [Candida] aaseri; test: Fungicidal activity against Candida aaseri MTCC 1962 after 24 hrs; type: functional; settings: Yamadazyma aaseri, MTCC 1962, 24 h; outline: as §3
[17] = tested on: Staphylococcus aureus; test: Antibiofilm activity against Staphylococcus aureus MLS16 MTCC 2940 incubated for 24 hrs under static condition by crystal violet staining-based assay; type: functional; outline: as §5
[18] = Cytotoxicity against human HeLa cells assessed as cell growth inhibition by MTT assay; type: functional, cell-based
[19] = tested on: Escherichia coli; test: Antibacterial activity against Escherichia coli MTCC 739 after 24 hrs by well diffusion method; type: functional; settings: MTCC 739, 24 h; outline: as §2
[20] = tested on: Pseudomonas aeruginosa; test: Bactericidal activity against Pseudomonas aeruginosa MTCC 2453 after 24 hrs; type: functional; settings: MTCC 2453, 24 h; outline: as §6
[21] = tested on: Pichia sporocuriosa; test: Fungicidal activity against Issatchenkia hanoiensis MTCC 4755 after 24 hrs; type: functional; settings: MTCC 4755, 24 h; outline: as §4
[22] = tested on: Staphylococcus aureus; test: Bactericidal activity against Staphylococcus aureus MLS16 MTCC 2940 after 24 hrs; type: functional; settings: MLS16 MTCC 2940, 24 h; outline: as §6
[23] = tested on: Candida albicans; test: Fungicidal activity against Candida albicans MTCC 183 after 24 hrs; type: functional; settings: MTCC 183, 24 h; outline: as §3
[24] = tested on: Pichia kudriavzevii; test: Fungicidal activity against Candida krusei MTCC 3020 after 24 hrs; type: functional; settings: MTCC 3020, 24 h; outline: as §4
[25] = tested on: Escherichia coli; test: Antibiofilm activity against Escherichia coli MTCC 739 incubated for 24 hrs under static condition by crystal violet staining-based assay; type: functional; outline: as §5
[26] = tested on: Candida albicans; test: Fungicidal activity against Candida albicans MTCC 3017 after 24 hrs; type: functional; settings: MTCC 3017, 24 h; outline: as §3
[27] = tested on: Staphylococcus aureus; test: Bactericidal activity against Staphylococcus aureus MTCC 96 after 24 hrs; type: functional; settings: MTCC 96, 24 h; outline: as §6

MIC [1]: 31.2 mg/L (≈ 155 µM) | MIC [2]: 15.6 mg/L (≈ 77.5 µM) | MIC [4]: 3.9 mg/L (≈ 19.4 µM) | MIC [5]: 7.8 mg/L (≈ 38.7 µM) | MIC [9]: 1.9 mg/L (≈ 9.44 µM) | MIC [10]: 15.6 mg/L (≈ 77.5 µM) | MIC [12]: 31.2 mg/L (≈ 155 µM) | MIC [13]: 7.8 mg/L (≈ 38.7 µM) | MIC [15]: 31.2 mg/L (≈ 155 µM) | IC50 [17]: 2.2 mg/L (≈ 10.9 µM) | MIC [19]: 7.8 mg/L (≈ 38.7 µM)
Compound: CCCCCCCCC[C@H](O)[C@@H](C)N [CLAVAMINOL A]
IC50 [3]: 10.8 µM | MFC [6]: 62.5 mg/L (≈ 310 µM) | MFC [7]: 62.5 mg/L (≈ 310 µM) | MFC [8]: 31.2 mg/L (≈ 155 µM) | IC50 [11]: 8.6 mg/L (≈ 42.7 µM) | MBC [14]: 7.8 mg/L (≈ 38.7 µM) | MFC [16]: 62.5 mg/L (≈ 310 µM) | IC50 [18]: 15.4 µM | MBC [20]: 15.6 mg/L (≈ 77.5 µM) | MFC [21]: 62.5 mg/L (≈ 310 µM) | MBC [22]: 7.8 mg/L (≈ 38.7 µM) | MFC [23]: 62.5 mg/L (≈ 310 µM) | MFC [24]: 15.6 mg/L (≈ 77.5 µM) | INH [25]: 5.2 µg/mL | MFC [26]: 31.2 mg/L (≈ 155 µM) | MBC [27]: 15.6 mg/L (≈ 77.5 µM)
